Test results reported in paper PMC3582387 (Chemistry & biology, 2012).

What was measured:
[1] = molecular target: T1, MCL-1ΔNΔC (Homo sapiens, UniProt Q07820); experiment: Competitive FP assay against the FITC-BID BH3/MCL-1ΔNΔC interaction; assay type: binding
[2] = tested on: BCL-XL-rescued p185+Arf−/−/Mcl-1-deleted B-ALL cells; experiment: Caspase 3/7 activation; assay type: cell-based, murine; conditions: 8 h post-treatment
[3] = tested on: Bax−/−Bak−/− MEFs; experiment: Caspase 3/7 activation, Bax−/−Bak−/− MEFs; assay type: cell-based, mouse; conditions: 8 h
Procedure, shortened: (§1)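 Wild-type or Bax−/−Bak−/− mouse embryonic fibroblasts are kept in high-glucose DMEM with 10% FBS, penicillin/streptomycin, 2 mM L-glutamine, 50 mM HEPES, non-essential amino acids and 50 µM β-mercaptoethanol. Cells are seeded at 5×10^3/well for 24 h, then given serial dilutions of test compound or vehicle (0.4% DMSO). Caspase-Glo 3/7 reagent is added at 8 h and luminescence is read.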

[4] = tested on: wild-type MEFs; experiment: Caspase 3/7 activation, wild-type MEFs; assay type: cell-based, mouse; conditions: 8 h
Procedure, shortened: as §1

[5] = tested on: BCL-XL-rescued p185+Arf−/−/Mcl-1-deleted B-ALL cells; experiment: Cell viability; assay type: cell-based, murine
[6] = tested on: MCL-1-rescued p185+Arf−/−/Mcl-1-deleted B-ALL cells; experiment: Cell viability; assay type: cell-based, murine
Procedure, shortened: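 B-ALL cells come from Mcl-1f/f Arf−/− mouse marrow transformed with BCR-ABL(p185)-IRES-luciferase. They were stably transduced with MSCV-Puro-Mcl-1, and endogenous Mcl-1 was then deleted with MSCV-Cre-IRES-GFP; cells are kept in RPMI 1640/10% FBS. Cells (4×10^4/well) get serial dilutions of test compound or 0.4% DMSO in DMEM at 37 °C, with CellTiter-Glo luminescence read at 24 h. Data are normalized to vehicle; runs are at least duplicate and repeated twice with independent cultures.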

[7] = tested on: wild-type MEFs; experiment: Cell viability, wild-type MEFs; assay type: cell-based, mouse; conditions: same dose range as leukemia cells, 24 h
Procedure, shortened: (§2)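 MEFs (wild-type or Bax−/−Bak−/−) are maintained in supplemented high-glucose DMEM (10% FBS, antibiotics, L-glutamine, HEPES, β-mercaptoethanol). They are plated at 5×10^3 cells/well and allowed 24 h before exposure to serially diluted test compound, with 0.4% DMSO as vehicle. Viability is read as CellTiter-Glo luminescence after 24 h of treatment.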

[8] = tested on: Bax−/−Bak−/− MEFs; experiment: Cell viability, Bax−/−Bak−/− MEFs; assay type: cell-based, mouse; conditions: same dose range as leukemia cells, 24 h
Procedure, shortened: as §2

[9] = molecular target: T1, MCL-1ΔNΔC; experiment: Competitive FP assay against the FITC-MCL-1 SAHBA/MCL-1ΔNΔC interaction; assay type: binding
[10] = molecular target: T1, MCL-1ΔNΔC; experiment: BAX-mediated liposomal release assay, suppression by MCL-1ΔNΔC; assay type: biochemical; conditions: 20 nM tBID, 250 nM BAX
[11] = molecular target: BCL-XLΔC (Homo sapiens, UniProt Q07817); experiment: Competitive FP assay against the FITC-BID BH3/BCL-XLΔC interaction; assay type: binding
[12] = tested on: MCL-1-rescued p185+Arf−/−/Mcl-1-deleted B-ALL cells; experiment: Caspase 3/7 activation; assay type: cell-based, murine; conditions: 8 h post-treatment
Procedure, shortened: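 Mcl-1-floxed Arf−/− mouse marrow was transformed with p185-IRES-luciferase, stably rescued with MSCV-Puro-Mcl-1, and endogenous Mcl-1 was deleted via MSCV-Cre-IRES-GFP. Cells were kept in supplemented RPMI 1640 and seeded at 4×10^4/well. Serial dilutions of test compound or vehicle (0.4% DMSO) were added in DMEM at 37°C. Caspase-Glo 3/7 luminescence was read at 8 h. Values were normalized to vehicle (mean ± SEM, ≥duplicate, two independent cultures).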

[13] = molecular target: MCL-1/BAK complex (Mus musculus, UniProt P97287); experiment: Co-immunoprecipitation of MCL-1/BAK complex in MCL-1-reconstituted B-ALL cells; assay type: cell-based, murine; conditions: 6 h incubation
Procedure, shortened: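 MCL-1-reconstituted Mcl-1-deleted B-ALL cells (5×10^6) were given vehicle or test compound for 6 h. Lysate was precleared on protein A/G, then taken with anti-MCL-1 overnight at 4°C plus A/G beads for 1 h. After three washes and elution at 90°C, SDS-PAGE/Western probed MCL-1 and BAK.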

T1 sequence (Q07820 172-327, stated change not applied): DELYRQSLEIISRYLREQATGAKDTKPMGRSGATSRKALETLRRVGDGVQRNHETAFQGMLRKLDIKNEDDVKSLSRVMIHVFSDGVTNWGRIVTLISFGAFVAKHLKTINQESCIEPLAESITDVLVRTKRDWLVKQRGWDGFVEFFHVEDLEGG
BCL-XLΔC, sequence (Q07817 1-212 limits assumed, stated change not applied): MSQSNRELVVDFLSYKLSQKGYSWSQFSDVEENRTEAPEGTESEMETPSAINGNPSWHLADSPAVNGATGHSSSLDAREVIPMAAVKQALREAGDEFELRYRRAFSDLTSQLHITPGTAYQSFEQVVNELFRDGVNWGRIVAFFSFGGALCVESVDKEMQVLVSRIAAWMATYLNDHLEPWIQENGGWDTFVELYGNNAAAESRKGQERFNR
MCL-1/BAK complex, sequence (P97287 whole entry, one chain of several): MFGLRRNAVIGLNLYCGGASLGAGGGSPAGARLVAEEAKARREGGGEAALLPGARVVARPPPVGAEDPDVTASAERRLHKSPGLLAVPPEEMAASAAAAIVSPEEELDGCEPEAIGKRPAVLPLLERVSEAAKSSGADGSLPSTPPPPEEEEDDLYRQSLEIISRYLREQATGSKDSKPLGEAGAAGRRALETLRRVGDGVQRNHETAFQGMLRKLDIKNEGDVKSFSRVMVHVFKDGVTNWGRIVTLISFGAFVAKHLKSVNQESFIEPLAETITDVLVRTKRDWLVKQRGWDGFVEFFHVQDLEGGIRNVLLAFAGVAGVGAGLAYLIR

Structure (SMILES) | Competition with FITC-BID BH3 for MCL-1ΔNΔC binding (in words) [1] | Caspase 3/7 activation in BCL-XL-dependent cells [2] | Caspase 3/7 activation in Bax−/−Bak−/− MEFs [3] | Caspase 3/7 activation in wild-type MEFs [4] | IC50 ([5]; Mus musculus, 24 h, read-out: IC50, cell viability of BCL-XL-dependent cells) [µM] | Effect on viability of MCL-1-dependent cells (in words) ([6]; CellTiter-Glo at 24 h) | Effect on viability of wild-type MEFs [7] | Effect on viability of Bax−/−Bak−/− MEFs [8] | Competition with FITC-MCL-1 SAHBA for MCL-1ΔNΔC binding (in words) [9] | Blockade of MCL-1ΔNΔC suppression of tBID-induced BAX activation (liposomal release) [10] | IC50 [1] [µM] | Fold difference of IC50 for MCL-1ΔNΔC versus IC50 of ABT-737 for BCL-XLΔC ([1]; competition with FITC-BID BH3, MIM1 less potent) [fold] | IC50 [11] [µM] | Effect on viability of BCL-XL-dependent cells (in words) ([5]; CellTiter-Glo at 24 h) | IC50 ([6]; Mus musculus, 24 h, read-out: IC50, cell viability of MCL-1-dependent cells) [µM] | Caspase 3/7 activation in MCL-1-dependent cells [12] | Dissociation of the inhibitory MCL-1/BAK complex (co-immunoprecipitation) [13]
CN(C)CC[C@H](CSc1ccccc1)Nc1ccc(S(=O)(=O)NC(=O)c2ccc(N3CCN(Cc4ccccc4-c4ccc(Cl)cc4)CC3)cc2)cc1[N+](=O)[O-] [ABT-737, reference compound] | showed no activity toward MCL-1ΔNΔC | dose-responsive caspase 3/7 activation | no observed caspase 3/7 activation | no observed caspase 3/7 activation | 1.6 | no effect on the MCL-1-dependent cells | no significant effect | no significant effect | had no effect | had no effect on MCL-1ΔNΔC activity | – | – | – | – | – | – | –
Cc1cs/c(=N\C2CCCCC2)n1/N=C/c1ccc(O)c(O)c1O [MIM1, 4-((E)-(((Z)-2-(cyclohexylimino)-4-methylthiazol-3(2H)-yl)imino)methyl)benzene-1,2,3-triol] | – | – | no observed caspase 3/7 activation | no observed caspase 3/7 activation | – | – | no significant effect | no significant effect | – | preventing BAX suppression by MCL-1ΔNΔC | 4.8 | 7.5 | > 50 | little to no effect on the BCL-XL-dependent cells | 4.2 | dose-dependent induction of caspase 3/7 activity | dose-dependent dissociation of the inhibitory MCL-1/BAK complex
